Screening data from PubChem.
Shown are actives, neighbours in structure and some others; about 2.5% of the full set was active somewhere.
miR-122 sensor: inhibitors of miR-122 in Huh7 cells. Huh7 miR-122 Renilla luciferase sensor, 48 h; neutral wells = 0, positive control = 100. activation (reporter increase), % at 12.5 µM. 340,000 compounds, 0.3% hits;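 active = mean replicate activation score at least 90 and every replicate individually at or above 90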;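 also: higher luciferase means less miR-122 activity so hits act as miR-122 inhibitors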
SIRT5 inh: sirtuin-5 (human) deacylase inhibition. Q9NXA8. Purified SirT5, succinyl-peptide AMC, trypsin-coupled fluorescence. inhibition, % at 15 µM. 330,000 compounds, 1.1% hits; in the data active = inhibition above about 15%
S100A4 inh HTS: inhibitors of human S100A4 binding to myosin IIA peptide; inhibition, % at 10.7 µM; S100A4/TAMRA-MyoIIA peptide fluorescence polarization; P26447; 360,000 compounds, 0.14% hits;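 active = mean inhibition of at least 70% across replicates, with every replicate also reaching that level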
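Material: S100A4 monomer protein | Medium: HEPES pH 7.2 with CaCl2, KCl, NaCl, DTT, Triton | Reagent: Labelled myosin peptide probe, 5 nM | Doses: One dose per compound | Times: 5 min incubation before reading | Benchmarks: Neutral control DMSO, positive control TFP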
FGF22 binding: FGF22 (human) thermal shift binding | recombinant FGF22 thermal shift, SYPRO orange fluorescence; percent of sucrose octasulfate shift, DMSO zero | activity (Tm shift, normalised), % at 9.99 µM | 340,000 compounds, 1.5% hits;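 active = mean Tm shift, scaled 0 neutral to 100 positive control, at about 1.3% or above, every replicate too, limit read from the data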
E-selectin induc: E-selectin induction on HUVECs; HUVEC E-selectin immunofluorescence imaging; normalized: neutral wells 0, TNF-alpha wells 100; activation, % at 7.58 µM; 260,000 compounds, 0.37% hits; AID 686992;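 active = mean E-selectin-positive cell signal at least 10% of the positive control, reached in at least 60% of replicates, without over 20% cell loss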
Target sequence (P16581 whole entry, looked up): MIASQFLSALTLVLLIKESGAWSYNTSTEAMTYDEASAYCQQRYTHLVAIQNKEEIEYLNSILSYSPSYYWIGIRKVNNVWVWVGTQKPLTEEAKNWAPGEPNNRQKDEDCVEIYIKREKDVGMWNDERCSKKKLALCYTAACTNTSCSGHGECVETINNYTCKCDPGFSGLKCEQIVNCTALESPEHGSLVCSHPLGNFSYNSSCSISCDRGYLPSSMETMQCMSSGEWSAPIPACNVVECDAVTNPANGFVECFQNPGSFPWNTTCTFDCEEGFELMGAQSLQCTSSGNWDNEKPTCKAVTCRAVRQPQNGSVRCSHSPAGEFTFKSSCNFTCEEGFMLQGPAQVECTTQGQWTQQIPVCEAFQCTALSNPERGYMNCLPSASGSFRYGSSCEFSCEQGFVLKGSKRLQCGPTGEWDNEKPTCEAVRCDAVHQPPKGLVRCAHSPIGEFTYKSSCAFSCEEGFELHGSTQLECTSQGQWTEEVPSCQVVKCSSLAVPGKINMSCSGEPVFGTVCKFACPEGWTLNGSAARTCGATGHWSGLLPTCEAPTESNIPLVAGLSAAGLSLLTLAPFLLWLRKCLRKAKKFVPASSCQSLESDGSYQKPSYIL
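Read-out basis: % PE-positive cells; Test system: HUVEC primary endothelial cells; Technique: immunofluorescence imaging; Dosing: single-point compound dose.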
Active calls of the source: *; · = no result shown; + = active, no number; ! = repeats disagree; [ ] = dose if it differs, or a comment.

SMILES	miR-122 sensor	SIRT5 inh	S100A4 inh HTS	FGF22 binding	E-selectin induc
CC1=NCCN1CCNC(=O)Nc1ccc(F)cc1	-6.9	17.0*	-3.1	0.1	·
CCOc1cc(/C=N/N=C2/NC(=O)C(CC(=O)O)S2)ccc1OS(=O)(=O)c1ccc(C)cc1 (centres undefined)	2.1	4.4	1.6	·	·
Cc1c(C(=O)c2ccc(F)cc2F)c2ccccn2c1CCC#N	-3.2	2.3	-0.9	-0.4	·
O=C(CSc1nnnn1C1CCCCC1)N1CCCC1	-0.5	0.9	-0.1	0.0	·
COc1ccc(C(=O)CSc2n[nH]c(=O)[nH]c2=O)cc1	·	1.3	-2.7	42.9*	·
COc1ccc(-c2cccc(-c3cc(=O)oc4cc(OC)cc(OC)c34)c2)cc1	104.1*	4.0	-1.4	-0.2	·
Cc1ccc(S(=O)(=O)N(C)C[C@@H]2OCCCC[C@H](C)Oc3ccc(NS(=O)(=O)c4ccc(Cl)cc4)cc3C(=O)N([C@H](C)CO)C[C@@H]2C)cc1	-5.8[16.7 µM]	19.2*	-7.4	-0.2	0.3
Cc1nc2cc(NC(=O)CCS(=O)(=O)c3ccccc3)ccc2s1	6.4	-1.2	-1.6	43.6*	·
CCCN1[C@@H]2Cn3c(ccc(-c4ccccc4F)c3=O)[C@H]1[C@@H](C(=O)NCc1ccccn1)[C@@H]2CO	·	0.9	2.0	·	0.0
CN1C(=O)c2cc(NC(=O)c3cccs3)ccc2OC[C@@H]2O[C@H](CC(=O)N3CCCCC3)CC[C@H]21	-18.3[16.7 µM]	-0.1	1.0	-0.1	0.0
O=C(C[C@H]1C=C[C@H](NC(=O)CCN2CCCCC2)[C@H](CO)O1)Nc1nccs1	-11.3[16.7 µM]	2.3	130.8*	-0.4	-0.1
CN(C)S(=O)(=O)c1ccc(NS(=O)(=O)/C=C/c2ccccc2)cc1	165.1*	·	·	·	·
O=C(Nc1c2c(nc3ccccc13)CCCC2)c1ccccc1Cl	-4.5	0.5	-7.9	44.0*	·
N=C1/C(=C/c2ccco2)C(=O)N=C2SC(CC(=O)N3CCCC3)=NN12	-1.6	19.5*	-8.5	-0.1	5.8
C[C@H]1CN([C@@H](C)CO)C(=O)c2cccc(NC(=O)Nc3cccc4ccccc34)c2O[C@H]1CN(C)S(=O)(=O)c1ccccc1	-4.2[16.7 µM]	2.4	-14.5	-0.1	1.5
C[C@@H]1CN([C@H](C)CO)S(=O)(=O)c2ccc(-c3cccc(F)c3)cc2O[C@@H]1CN(C)S(=O)(=O)c1ccc(F)cc1	9.4[16.7 µM]	20.0*	18.4	0.0	-0.1
Cc1ccc(S(=O)(=O)NCC[C@@H]2CC[C@@H](NC(=O)c3cnccn3)[C@H](CO)O2)cc1	101.4*[16.7 µM]	4.1	-2.1	-0.2	-0.9
C[C@@H]1CN([C@@H](C)CO)S(=O)(=O)c2ccc(C#C[C@@H](C)O)cc2O[C@@H]1CN(C)Cc1ccc(-c2ccccc2)cc1	7.2[16.7 µM]	23.6*	-0.6	-0.7	0.1
Cc1cc(C)c(C#N)c(SCc2nc3ccccc3c(=O)[nH]2)n1	·	-5.5	2.2	0.2	·
CO[C@@H](CN(C)S(=O)(=O)c1cn(C)cn1)[C@H](C)CN(C(=O)Nc1ccc(F)cc1)[C@H](C)CO	·	0.2	-1.7	0.0	-0.1
O=C(CCC(=O)Nc1cccc(Cl)c1)N/N=C/c1cc([N+](=O)[O-])ccc1O	·	15.4*	-17.1	0.3	·
CO[C@@H]1CN(C)C(=O)c2cc(NS(=O)(=O)c3cn(C)cn3)ccc2OC[C@H](C)N(CCC(F)(F)F)C[C@@H]1C	·	-0.9	3.4	-0.1	0.1
COc1ccccc1N(CC(=O)NCCSc1ccccn1)S(=O)(=O)c1ccccc1	-3.1	0.8	5.2	-0.2	37.1*
Cc1ccc(S(=O)(=O)NCC[C@@H]2CC[C@H](NC(=O)c3cnccn3)[C@@H](CO)O2)cc1	1.9[16.7 µM]	2.6	-3.5	-0.3	-1.6
C[C@@H]1CN([C@H](C)CO)C(=O)c2cccc(NS(=O)(=O)c3ccc(Cl)cc3)c2O[C@H]1CN(C)Cc1ccncc1	5.0[16.7 µM]	0.0	2.7	0.0	0.0
SMILES	miR-122 sensor	SIRT5 inh	S100A4 inh HTS	FGF22 binding	E-selectin induc
COCC(=O)N1C[C@@H](C)[C@@H](OC)CN(C)C(=O)c2ccc(NC(=O)NC(C)C)cc2OC[C@H]1C	5.5[16.7 µM]	-5.9	9.8	0.2	0.2
C[C@@H]1CN([C@H](C)CO)C(=O)c2cc(NC(=O)c3ccncc3)ccc2O[C@@H](C)CCCCO[C@H]1CN(C)S(=O)(=O)c1ccccc1	12.2[16.7 µM]	7.4	-7.6	0.0	·
CNC[C@H]1Oc2c(NS(=O)(=O)c3ccc(OC)cc3)cccc2C(=O)N([C@H](C)CO)C[C@@H]1C	6.4[16.7 µM]	-0.7	0.9	-0.5	·
COc1ccc(S(=O)(=O)Nc2ccc3c(c2)C(=O)N([C@@H](C)CO)C[C@H](C)[C@H](CN(C)CC2CC2)O3)cc1	-4.1[16.7 µM]	27.4*!	1.2	0.0	0.2
O=C(NCc1cn(-c2ccccc2)nc1-c1ccccc1)c1cccc([N+](=O)[O-])c1	82.0	-2.5	0.5	43.1*	·
Cc1ccc(NC(=O)CSc2nc3ccccc3c(=O)n2CCCC(=O)NCCCN2CCOCC2)cc1C	-6.7	0.0	2.1	-0.1	-3.7
COc1ccc(/C=C/C(=O)OCC(=O)N2CC(=O)Nc3ccccc32)cc1	-5.0	·	·	·	·
C[C@@H]1CCCCO[C@@H](CN(C)Cc2ccc(Cl)c(Cl)c2)[C@H](C)CN([C@H](C)CO)C(=O)c2cc(NS(=O)(=O)c3ccccc3)ccc2O1	-13.1[16.7 µM]	7.1	0.4	0.5	0.2
C[C@H]([C@H](O)c1ccccc1)N(C)C(=O)CN	-4.8	21.3*	13.7	0.0	0.1
O=C(CN1CCOCC1)NCC[C@H]1CC[C@@H](NC(=O)Nc2ccc(F)cc2)[C@@H](CO)O1	·	3.6	-1.3	1.2	1.3
CN(CC(=O)Nc1cccc(F)c1)C(=O)c1ccc(NC2CC2)c([N+](=O)[O-])c1	3.5	1.7	1.2	-0.5	0.8
C[C@H]1CN([C@@H](C)CO)C(=O)c2cc(C#Cc3cccc(F)c3)cnc2O[C@@H]1CN(C)CC1CCCC1	-18.4[16.7 µM]	22.8*	-0.6	-0.4	·
COc1ccc(CN(C)C[C@H]2OCCCC[C@H](C)Oc3ccc(NC(=O)Nc4c(C)noc4C)cc3C(=O)N([C@H](C)CO)C[C@@H]2C)cc1	11.3[16.7 µM]	0.5	23.0	-0.5	0.2
COc1ccc(OC)c(S(=O)(=O)N2CCC3(CC2)OCCN3S(=O)(=O)c2cccs2)c1	107.4*	-0.8	1.7	-0.2	0.0
O=C(O)CC(NC(=O)C12CC3CC(CC(C3)C1)C2)c1cccc([N+](=O)[O-])c1 (centres undefined)	0.0	-0.7	-0.7	43.1*	·
OC[C@H]1[C@H]2c3ccccc3NC[C@H]2N1Cc1ccccc1Cl	-28.6[16.7 µM]	1.4	1.1	0.2	-0.1
CCCC#Cc1ccc([C@H]2[C@@H](CO)N3C(=O)CN(C(=O)Nc4ccccc4F)C[C@H]23)cc1	·	0.1	-5.6	·	0.6
C[C@@H]1CN([C@@H](C)CO)C(=O)c2cc(C#C[C@@H](C)O)cnc2O[C@H]1CN(C)CC1CCCC1	-3.9[16.7 µM]	4.7	1.2	-0.1	-0.2
CCN(CC)C(=O)CN1C(=O)c2cccc3cccc(c23)C1=O	-4.6	-9.7	2.0	43.1*	·
